Assay outcomes: PubChem BioAssay, The Scripps Research Institute Molecular Screening Center
V1R ag counter: V1a receptor agonism, counter-screen for OXTR agonists; P37288; 0.25% of 320,000 active; activation, % at 3 µM; CHO-V1R cells, Fluo-8 calcium fluorescence, agonist mode; 0% DMSO, 100% 3 nM vasopressin;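 active = activation above the mean activation of all tested compounds plus 3 SD, per screening run, cut at about 20% in these data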;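 note: signal is peak over basal fluorescence ratio across a 100 second FLIPR read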
OXTR agonist: human OXTR agonism; P30559; CHO-OTR cells, Fluo-8 calcium fluorescence; normalized: DMSO 0%, oxytocin 100%; activation, % at 3 µM; 0.32% of 320,000 active;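 active = activation above the mean of all tested compounds plus 3 SD, cutoff set per screening run, cut at about 20% in these data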;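 note: peak over basal fluorescence ratio from a 100 s FLIPR kinetic read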
Target sequence (P30559 whole entry, looked up): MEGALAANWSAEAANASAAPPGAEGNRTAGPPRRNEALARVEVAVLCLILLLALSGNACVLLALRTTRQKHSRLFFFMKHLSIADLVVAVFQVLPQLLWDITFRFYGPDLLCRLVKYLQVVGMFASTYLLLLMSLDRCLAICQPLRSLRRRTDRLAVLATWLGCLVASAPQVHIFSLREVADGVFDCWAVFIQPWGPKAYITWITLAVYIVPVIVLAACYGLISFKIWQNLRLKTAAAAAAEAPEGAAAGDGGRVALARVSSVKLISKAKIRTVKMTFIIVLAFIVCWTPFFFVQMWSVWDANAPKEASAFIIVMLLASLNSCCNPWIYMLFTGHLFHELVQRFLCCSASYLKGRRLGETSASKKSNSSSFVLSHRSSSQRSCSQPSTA
OXTR potentiator: human OXTR potentiation. P30559. CHO-OTR cells, Fluo-8 calcium fluorescence, potentiator mode; 0% = oxytocin EC15, 100% = EC100. activation, % at 3 µM. 0.061% of 320,000 active;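 active = activation above that plate's cutoff, the mean activation of tested compounds plus 3 SD, cut at about 6.6% in these data, passing the limit was not always enough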;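 note: 100% uses oxytocin at 75 nM as the full agonist control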
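System: human OTR in CHO cells / Also added: sub-maximal oxytocin, roughly EC15 / Control set: EC15 oxytocin low, 75 nM oxytocin high / Schedule: 6 min compound pre-incubation at room temperature, 100 s kinetic read / Compound: single-point 3.0 µM / Replication: singlicate / Technique: Fluo-8 calcium dye fluorescence / Read-out basis: % activation of max/min ratio relative to oxytocin controls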
TRPML3 agonist: activates the human TRPML3 channel. activation, % at 3 µM. HEK293 TRPML3-YFP, Fluo-8 calcium fluorescence; 100% = the carbachol control signal. 0.29% of 220,000 active. Q8TDD5;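 active = activation above its plate's cutoff, the mean activation of the plate's test wells plus 3 SD, cut at about 12% in these data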;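 note: 0% = DMSO only wells and 100% = carbachol wells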
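Material: TRPML3-YFP stable HEK293 cells | Dosing: One concentration, 3 µM nominal, 0.3% DMSO | Timing: 125 s total fluorescence read per well | Technique: Fluo-8 calcium dye fluorescence, ex 470-495, em 515-575 nm | Measure: Percent activation from peak-to-basal fluorescence ratio, scaled between DMSO and carbachol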
TRPN1 ag: agonists of zebrafish TRPN1 channel; HEK293 zebrafish TRPN1-YFP, Fluo-8 calcium fluorescence; 100% = response to 87 µM carbachol; activation, % at 3 µM; 0.18% of 220,000 active; AID 1424;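 active = activation above its plate's cutoff, the mean activation of test wells on that plate plus 3 SD, cut at about 19% in these data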;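 note: 0% = DMSO alone and 100% = 87 µM carbachol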
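Material: zebrafish TRPN1-YFP in HEK293 cells; Doses: single test compound dose, 3 µM nominal, 0.3% DMSO; Timing: dye loading 1 h at 37 °C, then 30 min room temperature; Technique: intracellular calcium fluorescence with Fluo-8; Benchmarks: high carbachol 87 µM, low DMSO alone.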
OXTR pot confirm: human OXTR potentiation, confirmation | shares compounds with OXTR potentiator | CHO-OTR cells, Fluo-8 calcium fluorescence; scaled from low-dose to maximal oxytocin | activation, % at 3 µM | 180 tested, under 10 active | AID 434985;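 active = mean percent activation over triplicates above a cutoff set from solvent-only control plates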;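 note: compounds tested in the presence of an EC15 dose of oxytocin; 0% = EC15 oxytocin with DMSO and 100% = EC100 oxytocin with DMSO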
V1aR agonist cf: human V1a receptor agonism, confirmation | 20% of 180 active | shares compounds with V1R ag counter | CHO-V1R cells, Fluo-8 calcium fluorescence, agonist | activation, % at 3 µM;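 active = average activation exceeds primary screen hit cutoff, cut at about 21% in these data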;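 note: peak over basal fluorescence ratio during a 100 s FLIPR read; 0% = DMSO only wells and 100% = 3 nM vasopressin wells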
OXTR ag counter: activates oxytocin receptor in V1a agonist counter-screen. shares compounds with V1R ag counter. CHO-OTR cells, Fluo-8 calcium fluorescence. activation, % at 3 µM. 10% of 180 active. AID 434969;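 active = mean activation over three repeats above the cutoff from the earlier oxytocin receptor agonist screen, cut at about 20% in these data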;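 note: peak over minimum fluorescence ratio within a 100 second FLIPR read; 0% = DMSO only wells and 100% = oxytocin high control wells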
* = called active by the depositor; / = no result given. Hits are enriched below; roughly 0.55% of the tested compounds scored in any of these assays.

SMILES	V1R ag counter	OXTR agonist	OXTR potentiator	TRPML3 agonist	TRPN1 ag	OXTR pot confirm	others
O=C(NCCc1ccccc1)NC1CCCCC1	-0.8	-0.2	11.6*	-0.1	2.0	-2.8
Cc1ccccc1-c1nnc(SCC(=O)Nc2c(C)n(C)n(-c3ccccc3)c2=O)o1	-0.3	0.6	11.3*	1.2	-0.5	-0.1
O=C(O)CN(c1ccccc1F)S(=O)(=O)c1ccccc1	0.1	1.0	10.7*	0.2	0.6	-5.0
CSc1ccc(C(=O)C2CCCN(C(=O)Cn3cnnn3)C2)cc1 (stereo unspecified)	0.5	-0.8	-1.8	/	/	/
CC(=O)NC1=NN(C(C)=O)C(C)(CCS(=O)(=O)c2ccc(Br)cc2)S1 (stereo unspecified)	1.1	2.5	13.3*	0.0	-0.7	-5.6
COc1ccccc1C(C)NC(=O)c1cc(S(=O)(=O)N2CCCCC2)ccc1C (stereo unspecified)	-0.1	-1.6	-7.6	/	/	/
O=C(Nc1ccccc1C(F)(F)F)c1ccc2nccnc2c1	0.0	0.0	-3.3	/	/	/
CC1CCN(c2ccc3c(c2)S(=O)(=O)c2cccc(C(=O)NCc4ccc(F)cc4)c2C3=O)CC1	4.1	5.2	-2.4	/	/	/
CCC(NC(=O)c1cc(COc2ccc(C)nc2)on1)c1ccc(C)cc1 (stereo unspecified)	23.5*	12.2	-17.5	/	/	/	V1aR agonist cf=13.3;OXTR ag counter=12.9
Cc1cc(/C=C2\C(=N)N3C(SCc4ccccc4)=NSC3=NC2=O)c(C)n1Cc1ccccc1	-0.3	0.2	-6.6	0.6	-0.2	/
C[C@H]1COC(=O)[C@H](Cc2ccc(F)cc2)C/C=C\C[C@@H](CC(=O)N(CCO)Cc2ccccc2)C(=O)N1	0.3	0.6	-4.5	/	/	/
O=C(Nc1nnc(-c2ccccc2Cl)o1)c1ccco1	0.5	0.5	-4.9	-0.3	-1.0	/
CCC(CO)Oc1cc(NCc2ccc(C(F)(F)F)cc2)c2ncn(C(C)C)c2c1 (stereo unspecified)	4.5	1.8	-2.7	/	/	/
COc1ccc(N=C2NC(=O)S/C2=C\c2ccc(N(C)C)cc2)cc1	21.1*	18.5	-24.4	3.0	7.6	/	V1aR agonist cf=25.8*;OXTR ag counter=19.9*
COc1nc(C)cc(C)c1S(=O)(=O)c1ccccc1C	-1.2	-2.2	-5.3	/	/	/
COc1ccc(Cl)cc1C(=O)NNC(=S)NC(=O)c1cc(-c2ccccc2)nc2ccccc12	25.7*	13.6	-21.6	0.9	4.7	/	V1aR agonist cf=34.7*;OXTR ag counter=20.7*
CCOC(=O)[C@@H]1[C@H]2COc3cc(OC)ccc3[C@@H]2N2C(=O)N(c3ccccc3)C(=O)[C@]12C	-0.3	-1.3	3.0	/	/	/
O=C(NCC(c1ccco1)N1CCCC1)c1ccc(Cl)c(S(=O)(=O)N2CCc3ccccc32)c1 (stereo unspecified)	10.0	13.4	-11.6	/	/	/
CCCN[C@H]1CCc2nc(N)sc2C1	0.5	0.7	-2.2	/	/	/
CC(=O)c1cc(CN2CCN(C(C)C)C(CCO)C2)cs1 (stereo unspecified)	-0.3	1.5	12.2*	0.4	1.7	-3.5
CC(=O)c1ccc(NC(=O)C2(c3ccccc3)CCOCC2)cc1	-1.3	-0.8	-9.5	0.5	-0.2	/
S=c1[nH]nc(-c2cccs2)n1/N=C/c1c(Cl)cccc1Cl	27.2*	13.0	-9.9	0.8	-2.9	/	V1aR agonist cf=14.3;OXTR ag counter=1.4
CCOc1ccc(/C=C2/SC(=S)N(C(C(=O)O)c3ccccc3)C2=O)cc1OCC (stereo unspecified)	/	/	/	0.6	1.0	/
CCOc1ccc(NC(=O)c2cccc(NC(=O)c3ccccc3)c2)cc1	49.6*	1.1	-17.7	/	/	/	V1aR agonist cf=1.9;OXTR ag counter=-1.0
CCOc1ccc(-n2cnc3scc(-c4ccc(OC)c(OC)c4)c3c2=O)cc1	-1.4	-2.1	11.2*	-0.2	-0.5	-3.4
COc1cc(/C=N/NC(=S)NCCN2CCOCC2)ccc1O	-0.4	0.1	12.3*	0.2	-0.6	-11.3
N=C(N)c1ccc(/C=C/c2ccc(C(=N)N)cc2O)cc1	1.6	0.6	4.7	0.7	0.2	/
Cc1sc(NC(=O)CS(=O)(=O)c2ccccc2)c(C(N)=O)c1C	0.1	-1.5	8.1*	/	/	-7.8
O=C(O)c1ccc2c(c1)C(=O)N(Cc1ccc3c(c1)OCO3)C2=O	0.0	0.2	11.1*	0.4	1.0	-5.0
